Measured values from ChEMBL document CHEMBL4261658, “4-Hydroxy-3-nitro-5-ureido-benzenesulfonamides Selectively Target the Tumor-Associated Carbonic Anhydrase Isoforms IX and XII Showing Hypoxia-Enhanced Antiproliferative Profiles” (J Med Chem, 2018).

Experiments:
MDA-MB-231 [1] = test: Cytotoxicity against human MDA-MB-231 cells assessed as cell viability at 30 uM after 48 hrs under normoxic conditions by MTT assay (reference value: 100%); type: functional; settings: MDA-MB-231, 48 h, read-out: Activity
How it was run: (§1)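 Cells cultured in high-glucose DMEM with 20% FBS at 37 °C and 5% CO2, seeded at 1x10^4/well, then dosed 24 h later (0–200 μM) for 48 h. Hypoxia: 1% O2, 5% CO2, balance N2 in a hypoxic workstation; normoxia: 20% O2 in air, 5% CO2. MTT (1 mg/ml) for 30 min at 37 °C, formazan dissolved in DMSO, A550. Untreated control set to 100%; quadruplicates, ≥3 cell batches, mean ± S.E.M.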

MDA-MB-231 [2] = test: Cytotoxicity against human MDA-MB-231 cells assessed as cell viability at 200 uM after 48 hrs under normoxic conditions by MTT assay (reference value: 100%); type: functional; settings: MDA-MB-231, 48 h, read-out: Activity; how it was run: as §1
HT-29 [3] = test: Cytotoxicity against human HT-29 cells assessed as cell viability at 30 uM after 48 hrs under hypoxic conditions by MTT assay (reference value: 100%); type: functional; settings: Homo sapiens, HT-29, 48 h; read-out: Activity; how it was run: as §1
HT-29 [4] = test: Cytotoxicity against human HT-29 cells assessed as reduction in cell viability after 48 hrs under normoxic conditions by MTT assay; type: functional, cell-based; settings: for IC50: HT-29, 48 h; how it was run: as §1
MDA-MB-231 [5] = test: Cytotoxicity against human MDA-MB-231 cells assessed as cell viability at 100 uM after 48 hrs under normoxic conditions by MTT assay (reference value: 100%); type: functional; settings: MDA-MB-231, 48 h, read-out: Activity; how it was run: as §1
MDA-MB-231 [6] = test: Cytotoxicity against human MDA-MB-231 cells assessed as reduction in cell viability after 48 hrs under normoxic conditions by MTT assay; type: functional, cell-based; settings: for IC50: MDA-MB-231, 48 h; how it was run: as §1
PC-3 [7] = test: Cytotoxicity against human PC3 cells assessed as cell viability at 100 uM after 48 hrs under normoxic conditions by MTT assay (reference value: 100%); type: functional; settings: PC-3, 48 h, read-out: Activity; how it was run: as §1
HT-29 [8] = test: Cytotoxicity against human HT-29 cells assessed as cell viability at 100 uM after 48 hrs under normoxic conditions by MTT assay (reference value: 100%); type: functional; settings: Homo sapiens, HT-29, 48 h; read-out: Activity; how it was run: as §1
MDA-MB-231 [9] = test: Cytotoxicity against human MDA-MB-231 cells assessed as cell viability at 30 uM after 48 hrs under hypoxic conditions by MTT assay (reference value: 100%); type: functional; settings: MDA-MB-231, 48 h, read-out: Activity; how it was run: as §1
PC-3 [10] = test: Cytotoxicity against human PC3 cells assessed as cell viability at 200 uM after 48 hrs under normoxic conditions by MTT assay (reference value: 100%); type: functional; settings: PC-3, 48 h, read-out: Activity; how it was run: as §1
HT-29 [11] = test: Cytotoxicity against human HT-29 cells assessed as cell viability at 30 uM after 48 hrs under normoxic conditions by MTT assay (reference value: 100%); type: functional; settings: Homo sapiens, HT-29, 48 h; read-out: Activity; how it was run: as §1
HT-29 [12] = test: Cytotoxicity against human HT-29 cells assessed as cell viability at 200 uM after 48 hrs under normoxic conditions by MTT assay (reference value: 100%); type: functional; settings: Homo sapiens, HT-29, 48 h; read-out: Activity; how it was run: as §1
PC-3 [13] = test: Cytotoxicity against human PC3 cells assessed as cell viability at 30 uM after 48 hrs under hypoxic conditions by MTT assay (reference value: 100%); type: functional; settings: PC-3, 48 h, read-out: Activity; how it was run: as §1
HT-29 [14] = test: Cytotoxicity against human HT-29 cells assessed as cell viability at 200 uM after 48 hrs under hypoxic conditions by MTT assay (reference value: 100%); type: functional; settings: Homo sapiens, HT-29, 48 h; read-out: Activity; how it was run: as §1
MDA-MB-231 [15] = test: Cytotoxicity against human MDA-MB-231 cells assessed as cell viability at 200 uM after 48 hrs under hypoxic conditions by MTT assay (reference value: 100%); type: functional; settings: MDA-MB-231, 48 h, read-out: Activity; how it was run: as §1
PC-3 [16] = test: Cytotoxicity against human PC3 cells assessed as reduction in cell viability after 48 hrs under hypoxic conditions by MTT assay; type: functional, cell-based; settings: for IC50: PC-3, 48 h; how it was run: as §1
PC-3 [17] = test: Cytotoxicity against human PC3 cells assessed as cell viability at 100 uM after 48 hrs under hypoxic conditions by MTT assay (reference value: 100%); type: functional; settings: PC-3, 48 h, read-out: Activity; how it was run: as §1
HT-29 [18] = test: Cytotoxicity against human HT-29 cells assessed as cell viability at 100 uM after 48 hrs under hypoxic conditions by MTT assay (reference value: 100%); type: functional; settings: Homo sapiens, HT-29, 48 h; read-out: Activity; how it was run: as §1
PC-3 [19] = test: Cytotoxicity against human PC3 cells assessed as reduction in cell viability after 48 hrs under normoxic conditions by MTT assay; type: functional, cell-based; settings: for IC50: PC-3, 48 h; how it was run: as §1
Carbonic anhydrase 9 = Carbonic anhydrase 9 (Homo sapiens, UniProt Q16790); test: Inhibition of carbonic anhydrase 9 (unknown origin) preincubated for 15 mins by stopped flow CO2 hydration assay
MDA-MB-231 [20] = test: Cytotoxicity against human MDA-MB-231 cells assessed as reduction in cell viability after 48 hrs under hypoxic conditions by MTT assay; type: functional, cell-based; settings: for IC50: MDA-MB-231, 48 h; how it was run: as §1
HT-29 [21] = test: Cytotoxicity against human HT-29 cells assessed as reduction in cell viability after 48 hrs under hypoxic conditions by MTT assay; type: functional, cell-based; settings: for IC50: HT-29, 48 h; how it was run: as §1
PC-3 [22] = test: Cytotoxicity against human PC3 cells assessed as cell viability at 200 uM after 48 hrs under hypoxic conditions by MTT assay (reference value: 100%); type: functional; settings: PC-3, 48 h, read-out: Activity; how it was run: as §1
PC-3 [23] = test: Cytotoxicity against human PC3 cells assessed as cell viability at 30 uM after 48 hrs under normoxic conditions by MTT assay (reference value: 100%); type: functional; settings: PC-3, 48 h, read-out: Activity; how it was run: as §1
Carbonic anhydrase 12 = Carbonic anhydrase 12 (Homo sapiens, UniProt O43570)
Sequence of Carbonic anhydrase 12 (O43570 whole entry): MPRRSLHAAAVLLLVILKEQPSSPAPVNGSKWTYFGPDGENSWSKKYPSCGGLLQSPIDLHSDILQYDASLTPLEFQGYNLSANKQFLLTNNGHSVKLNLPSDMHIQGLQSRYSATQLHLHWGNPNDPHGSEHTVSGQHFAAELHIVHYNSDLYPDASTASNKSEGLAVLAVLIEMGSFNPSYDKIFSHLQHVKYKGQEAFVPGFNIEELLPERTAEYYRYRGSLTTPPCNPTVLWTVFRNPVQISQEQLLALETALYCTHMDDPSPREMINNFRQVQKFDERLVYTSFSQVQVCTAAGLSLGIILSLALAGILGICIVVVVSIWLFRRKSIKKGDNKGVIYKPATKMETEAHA

MDA-MB-231 [24] = test: Cytotoxicity against human MDA-MB-231 cells assessed as cell viability at 100 uM after 48 hrs under hypoxic conditions by MTT assay (reference value: 100%); type: functional; settings: MDA-MB-231, 48 h, read-out: Activity; how it was run: as §1
Homo sapiens = species on record: Homo sapiens; test: Selectivity ratio of Ki for carbonic anhydrase 2 (unknown origin) to Ki for carbonic anhydrase 9 (unknown origin)
Carbonic anhydrase 1 = Carbonic anhydrase 1 (Homo sapiens, UniProt P00915); test: Inhibition of recombinant human cytosolic carbonic anhydrase 1 preincubated for 15 mins by stopped flow CO2 hydration assay
Sequence of Carbonic anhydrase 1 (P00915 whole entry): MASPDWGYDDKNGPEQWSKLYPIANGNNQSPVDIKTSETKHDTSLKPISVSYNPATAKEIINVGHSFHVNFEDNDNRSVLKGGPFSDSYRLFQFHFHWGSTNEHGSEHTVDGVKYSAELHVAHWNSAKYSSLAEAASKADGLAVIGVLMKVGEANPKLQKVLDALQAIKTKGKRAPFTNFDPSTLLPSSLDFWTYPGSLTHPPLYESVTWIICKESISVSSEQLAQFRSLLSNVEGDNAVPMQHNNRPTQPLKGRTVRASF

| Compound | viability at 30 µM (MDA-MB-231 [1]) [%] | viability at 200 µM (MDA-MB-231 [2]) [%] | viability at 30 µM (HT-29 [3]) [%] | Activity (HT-29 [4]) | IC50 (HT-29 [4]) [µM] | viability at 100 µM (MDA-MB-231 [5]) [%] | Activity (MDA-MB-231 [6]) | IC50 (MDA-MB-231 [6]) [µM] | viability at 100 µM (PC-3 [7]) [%] | viability at 100 µM (HT-29 [8]) [%] | viability at 30 µM (MDA-MB-231 [9]) [%] | viability at 200 µM (PC-3 [10]) [%] | viability at 30 µM (HT-29 [11]) [%] | viability at 200 µM (HT-29 [12]) [%] | viability at 30 µM (PC-3 [13]) [%] | viability at 200 µM (HT-29 [14]) [%] | viability at 200 µM (MDA-MB-231 [15]) [%] | Activity (PC-3 [16]) | Ki (Carbonic anhydrase 9) [nM] | Ki (Carbonic anhydrase 12) [nM] | also measured |
| --- | --- | --- | --- | --- | --- | --- | --- | --- | --- | --- | --- | --- | --- | --- | --- | --- | --- | --- | --- | --- | --- |
| NS(=O)(=O)c1cc(NC(=O)c2ccc(F)cc2)c(OC(=O)c2ccc(F)cc2)c([N+](=O)[O-])c1 | 89.5 | 85.8 | 96.6 | Dose-dependent effect | 40.6 | 89.3 | Dose-dependent effect | > 200 | 13.9 | 5.7 | 92.9 | 10.2 | 62.8 | 6.6 | 95.7 | 8.4 | 13 | Dose-dependent effect | 100 | 210 | IC50 (PC-3 [16]): 56.3 µM; viability at 100 µM (PC-3 [17]): 29.9%; viability at 100 µM (HT-29 [18]): 24.2%; Activity (PC-3 [19]): Dose-dependent effect; IC50 (PC-3 [19]): 30.6 µM; Activity (MDA-MB-231 [20]): Dose-dependent effect; IC50 (MDA-MB-231 [20]): 52.3 µM; Activity (HT-29 [21]): Dose-dependent effect; IC50 (HT-29 [21]): 58.6 µM; viability at 200 µM (PC-3 [22]): 15.6%; viability at 30 µM (PC-3 [23]): 51.6%; viability at 100 µM (MDA-MB-231 [24]): 13.3% |
| NS(=O)(=O)c1cc(NC(=O)Nc2ccccc2)c(O)c([N+](=O)[O-])c1 | – | – | – | – | – | – | – | – | – | – | – | – | – | – | – | – | – | – | 940 | 830 | Ratio Ki (Homo sapiens): 3; Ki (Carbonic anhydrase 1): > 50 µM |
| NS(=O)(=O)c1cc(NC(=O)NCCc2ccccc2)c(O)c([N+](=O)[O-])c1 | 108 | 85.1 | 76.7 | Dose-dependent effect | > 200 | 107 | Dose-dependent effect | > 200 | 68.5 | 85.8 | 72 | 63.5 | 97.6 | 80.7 | 85.2 | 53.8 | 48.2 | Dose-dependent effect | 110 | 310 | Ratio Ki (Homo sapiens): 28; IC50 (PC-3 [16]): > 200 µM; viability at 100 µM (PC-3 [17]): 62.7%; viability at 100 µM (HT-29 [18]): 57.3%; Activity (PC-3 [19]): Dose-dependent effect; IC50 (PC-3 [19]): > 200 µM; Activity (MDA-MB-231 [20]): Dose-dependent effect; IC50 (MDA-MB-231 [20]): 194 µM; Activity (HT-29 [21]): Dose-dependent effect; IC50 (HT-29 [21]): > 200 µM; viability at 200 µM (PC-3 [22]): 61.9%; viability at 30 µM (PC-3 [23]): 115%; viability at 100 µM (MDA-MB-231 [24]): 79.8% |
| NS(=O)(=O)c1cc(NC(=O)Nc2c(F)c(F)c(F)c(F)c2F)c(O)c([N+](=O)[O-])c1 | 95.7 | 60.2 | 75.6 | Dose-dependent effect | > 200 | 66.7 | Dose-dependent effect | > 200 | 61.7 | 102 | 56.2 | 60.2 | 106 | 99.6 | 63.2 | 65.3 | 40.5 | Dose-dependent effect | 290 | 80 | IC50 (PC-3 [16]): > 200 µM; viability at 100 µM (PC-3 [17]): 53.2%; viability at 100 µM (HT-29 [18]): 70.2%; Activity (PC-3 [19]): Dose-dependent effect; IC50 (PC-3 [19]): > 200 µM; Activity (MDA-MB-231 [20]): Dose-dependent effect; IC50 (MDA-MB-231 [20]): 101 µM; Activity (HT-29 [21]): Dose-dependent effect; IC50 (HT-29 [21]): > 200 µM; viability at 200 µM (PC-3 [22]): 50.6%; viability at 30 µM (PC-3 [23]): 69%; viability at 100 µM (MDA-MB-231 [24]): 50.2% |
| NS(=O)(=O)c1cc(NC(=O)Nc2ccc(F)cc2)c(O)c([N+](=O)[O-])c1 | 100 | 90.3 | 90.8 | Dose-dependent effect | > 200 | 92.8 | Dose-dependent effect | > 200 | 71.7 | 112 | 84.8 | 56.2 | 110 | 107 | 83 | 79.3 | 61.7 | Dose-dependent effect | 340 | 500 | IC50 (PC-3 [16]): 134 µM; viability at 100 µM (PC-3 [17]): 61.3%; viability at 100 µM (HT-29 [18]): 88.2%; Activity (PC-3 [19]): Dose-dependent effect; IC50 (PC-3 [19]): > 200 µM; Activity (MDA-MB-231 [20]): Dose-dependent effect; IC50 (MDA-MB-231 [20]): > 200 µM; Activity (HT-29 [21]): Dose-dependent effect; IC50 (HT-29 [21]): > 200 µM; viability at 200 µM (PC-3 [22]): 23.5%; viability at 30 µM (PC-3 [23]): 86.9%; viability at 100 µM (MDA-MB-231 [24]): 68.4% |
| NS(=O)(=O)c1cc(NC(=O)NCc2ccco2)c(O)c([N+](=O)[O-])c1 | – | – | – | – | – | – | – | – | – | – | – | – | – | – | – | – | – | – | 390 | 530 | Ki (Carbonic anhydrase 1): > 50 µM |
